Among the data in ChEMBL document CHEMBL1156749 (Bioorg Med Chem Lett, 2009) are Ratio and Ki values, retold here.

Test [1] is filed under the species Rattus norvegicus. The test can be described thus: Selectivity ratio of Ki for rat NET to Ki for DAT. An outline of the steps: (§1)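 Ratio of Ki values from rat brain tissue displacement assays: [3H]WIN 35,428 for DAT, [3H]citalopram for SERT, [3H]nisoxetine for NET. Test agents were oxalate salts. Each Ki is the mean of three experiments run in triplicate.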
The species named for test [2] is Rattus norvegicus. The test can be described thus: Selectivity ratio of Ki for rat DAT to Ki for SERT. An outline of the steps: as §1
The target in another test is Transporter (Rattus norvegicus, UniProt Q63380). The test can be described thus: Displacement of [3H]nisoxetine from NET in rat brain. It is filed as tissue-based. (In general: In a radioligand displacement assay an active substance lowers the binding of a labelled ligand.)
Sequence of Transporter (Q63380 whole entry): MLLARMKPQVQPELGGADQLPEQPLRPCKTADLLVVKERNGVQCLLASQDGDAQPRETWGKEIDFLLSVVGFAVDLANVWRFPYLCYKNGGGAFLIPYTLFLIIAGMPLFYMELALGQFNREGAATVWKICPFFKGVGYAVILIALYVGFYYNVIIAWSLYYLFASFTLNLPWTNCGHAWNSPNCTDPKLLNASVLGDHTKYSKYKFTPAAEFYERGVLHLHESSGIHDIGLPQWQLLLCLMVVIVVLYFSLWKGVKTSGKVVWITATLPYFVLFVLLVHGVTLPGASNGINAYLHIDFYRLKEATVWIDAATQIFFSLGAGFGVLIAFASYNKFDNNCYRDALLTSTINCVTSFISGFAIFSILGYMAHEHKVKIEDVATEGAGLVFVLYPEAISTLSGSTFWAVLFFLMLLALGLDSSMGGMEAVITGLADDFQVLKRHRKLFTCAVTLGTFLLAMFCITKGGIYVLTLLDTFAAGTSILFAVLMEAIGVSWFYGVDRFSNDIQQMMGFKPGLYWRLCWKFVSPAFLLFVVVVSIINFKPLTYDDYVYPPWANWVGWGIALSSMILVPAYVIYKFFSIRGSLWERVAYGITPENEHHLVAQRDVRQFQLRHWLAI
The target in test [3] is Sodium-dependent serotonin transporter (Rattus norvegicus, UniProt P31652). The test can be described thus: Displacement of [3H]citalopram from SERT in rat brain. It is filed as tissue-based.
Sequence of Sodium-dependent serotonin transporter (P31652 whole entry): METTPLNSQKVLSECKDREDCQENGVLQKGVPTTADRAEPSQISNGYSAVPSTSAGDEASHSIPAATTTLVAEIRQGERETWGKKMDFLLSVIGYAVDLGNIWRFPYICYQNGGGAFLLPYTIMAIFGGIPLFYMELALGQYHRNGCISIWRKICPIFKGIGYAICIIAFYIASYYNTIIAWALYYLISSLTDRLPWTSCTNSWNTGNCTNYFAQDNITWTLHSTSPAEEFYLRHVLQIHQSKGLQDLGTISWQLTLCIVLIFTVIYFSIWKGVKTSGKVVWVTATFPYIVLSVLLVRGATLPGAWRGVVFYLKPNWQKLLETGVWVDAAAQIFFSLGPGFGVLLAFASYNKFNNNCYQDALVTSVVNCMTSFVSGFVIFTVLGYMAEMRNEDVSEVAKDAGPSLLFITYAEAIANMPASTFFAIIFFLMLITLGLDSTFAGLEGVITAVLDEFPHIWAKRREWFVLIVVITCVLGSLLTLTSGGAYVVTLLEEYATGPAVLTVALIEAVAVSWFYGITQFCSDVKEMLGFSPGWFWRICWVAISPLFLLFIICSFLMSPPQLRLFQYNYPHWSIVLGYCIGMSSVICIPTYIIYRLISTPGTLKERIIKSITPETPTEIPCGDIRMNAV
The species named for test [4] is Rattus norvegicus. As to the kind of experiment: Selectivity ratio of Ki for rat NET to Ki for SERT. A digest of the protocol: as §1
Test [5] has as its target Sodium-dependent dopamine transporter (Rattus norvegicus, UniProt P23977). As to the kind of experiment: Displacement of [3H]WIN-35428 from DAT in rat brain. It is filed as tissue-based. A digest of the protocol:
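Radioligand displacement from monoamine transporters in rat brain tissue: [3H]WIN 35,428 for DAT, [3H]citalopram for SERT, [3H]nisoxetine for NET. Test agents were used as oxalate salts, and Ki was derived from displacement. Values are mean ± SEM of three experiments, each run in triplicate.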

Sequence of Sodium-dependent dopamine transporter (P23977 whole entry): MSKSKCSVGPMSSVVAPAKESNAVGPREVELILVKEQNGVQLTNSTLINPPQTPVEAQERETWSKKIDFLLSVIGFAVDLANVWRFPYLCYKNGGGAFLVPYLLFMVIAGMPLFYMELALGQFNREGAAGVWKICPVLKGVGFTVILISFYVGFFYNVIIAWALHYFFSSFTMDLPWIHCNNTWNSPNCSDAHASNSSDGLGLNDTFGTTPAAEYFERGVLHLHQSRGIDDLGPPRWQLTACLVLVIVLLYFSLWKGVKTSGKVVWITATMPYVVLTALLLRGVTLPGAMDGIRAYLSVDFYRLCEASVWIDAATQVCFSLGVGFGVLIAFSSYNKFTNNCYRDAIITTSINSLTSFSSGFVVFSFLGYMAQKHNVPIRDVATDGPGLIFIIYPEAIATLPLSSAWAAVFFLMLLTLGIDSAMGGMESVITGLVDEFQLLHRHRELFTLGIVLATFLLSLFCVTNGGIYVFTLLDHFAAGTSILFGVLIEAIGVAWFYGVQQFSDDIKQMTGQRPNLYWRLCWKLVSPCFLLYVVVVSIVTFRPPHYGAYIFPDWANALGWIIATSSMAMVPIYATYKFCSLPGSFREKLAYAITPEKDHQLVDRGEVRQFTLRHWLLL

For `Clc1ccc(CO[C@@]2(c3ccccc3)C[C@H]3CC[C@@H](C2)N3)cc1`, the Ratio in the test listed under Rattus norvegicus [1] was 4.6; in the test listed under Rattus norvegicus [2], 3.6; in the test listed under Rattus norvegicus [4], 17. The Ki (as a rule, a dissociation constant, usually derived from enzyme kinetics or from competition with a known ligand) on Transporter is 101 nM; in test [3], 6.1 nM; in test [5], 22 nM.
As to `C1=C(c2ccccc2)CC2CCC1N2` (centres undefined), the Ratio stood at 1.1 in the test listed under Rattus norvegicus [1], 6.9 in the test listed under Rattus norvegicus [2] and 7.3 in the test filed under Rattus norvegicus [4]. The Ki on Transporter is 1290 nM; in test [3] it was 176 nM; in test [5] it was 1220 nM.
For `Clc1ccc([C@]2(OCc3ccccc3)C[C@H]3CC[C@@H](C2)N3)cc1`, the Ratio in the test filed under Rattus norvegicus [1] came out at 10; in the test listed under Rattus norvegicus [2], 2.7; in the test filed under Rattus norvegicus [4], 26. The Ki at Transporter amounted to 1720 nM; in test [3], 65 nM; in test [5], 172 nM.
In the case of `Clc1ccc(CO[C@@]2(c3ccc(Cl)c(Cl)c3)C[C@H]3CC[C@@H](C2)N3)cc1`, the results for the Ratio in the test filed under Rattus norvegicus [1], in the test filed under Rattus norvegicus [2] and in the test filed under Rattus norvegicus [4] were 5.4, 46 and 246, respectively.
In the case of `FC(F)(F)c1ccc(C2=CC3CCC(C2)N3)cc1` (centres undefined), the results for the Ratio in the test listed under Rattus norvegicus [2] and in the test listed under Rattus norvegicus [4] were 830 and 432, respectively. The inhibitory constant (Ki) on Transporter came to 777 nM; in test [3], 1.8 nM; in test [5] it was 1490 nM.
In the case of `c1ccc(CO[C@@]2(c3ccccc3)C[C@H]3CC[C@@H](C2)N3)cc1`, the Ratio in the test filed under Rattus norvegicus [2] stood at 0.47. Besides, the Ki amounted to 247 nM in test [3] and 117 nM in test [5].
Take `Clc1ccc(C2=CC3CCC(C2)N3)cc1Cl` (centres undefined): the Ratio in the test filed under Rattus norvegicus [1] amounted to 1.3; in the test listed under Rattus norvegicus [2], 53; in the test filed under Rattus norvegicus [4], 67. Moreover, the Ki at Transporter stood at 20 nM; in test [3], 0.3 nM; in test [5], 16 nM.
Consider `Clc1ccc(CO[C@@]2(c3ccccc3)C[C@H]3CC[C@@H](C2)N3)cc1Cl`, for which the Ratio is 62 in the test filed under Rattus norvegicus [1], 258 in the test filed under Rattus norvegicus [2] and 16300 in the test filed under Rattus norvegicus [4]. Moreover, the Ki on Transporter is 996 nM; in test [3], 0.061 nM; in test [5], 16 nM.
Take `Clc1ccc(C2=CC3CCC(C2)N3)cc1` (centres undefined): the Ratio in the test listed under Rattus norvegicus [1] turned out to be 0.52; in the test listed under Rattus norvegicus [2], 83; in the test filed under Rattus norvegicus [4], 43. The results for the Ki (on Transporter; in test [3]; in test [5]) were 120 nM, 2.8 nM and 231 nM, respectively.
Consider `Clc1ccc(CO[C@@]2(c3ccc(Cl)cc3)C[C@H]3CC[C@@H](C2)N3)cc1`, for which the results for the Ratio in the test filed under Rattus norvegicus [1], in the test filed under Rattus norvegicus [2] and in the test listed under Rattus norvegicus [4] were 38, 630 and 23700, respectively. Further, the Ki is 2370 nM on Transporter, 0.1 nM in test [3] and 63 nM in test [5].
As for `Clc1ccc([C@]2(OCc3ccccc3)C[C@H]3CC[C@@H](C2)N3)cc1Cl`, the Ratio in the test filed under Rattus norvegicus [1] worked out at 1.7; in the test listed under Rattus norvegicus [2], 11; in the test listed under Rattus norvegicus [4], 20. Besides, the Ki on Transporter turned out to be 1230 nM; in test [3], 62 nM; in test [5] it was 716 nM.
`Clc1ccc(CO[C@@]2(c3ccc(Cl)c(Cl)c3)C[C@H]3CC[C@@H](C2)N3)cc1Cl`: the Ratio in the test filed under Rattus norvegicus [1] amounted to 0.87; in the test filed under Rattus norvegicus [2], 601; in the test filed under Rattus norvegicus [4], 543. The Ki was found to be 2550 nM at Transporter, 4.7 nM in test [3] and 2930 nM in test [5].
For `FC(F)(F)c1ccc([C@]2(OCc3ccccc3)C[C@H]3CC[C@@H](C2)N3)cc1`, the Ratio is 3.9 in the test filed under Rattus norvegicus [1], 2.6 in the test listed under Rattus norvegicus [2] and 10 in the test filed under Rattus norvegicus [4]. In addition, the Ki at Transporter came out at 5440 nM; in test [3], 534 nM; in test [5] it was 1390 nM.
As for `Fc1ccc(C2=CC3CCC(C2)N3)cc1` (centres undefined), the Ratio was 1.9 in the test listed under Rattus norvegicus [1] and 8.2 in the test listed under Rattus norvegicus [2]. The same compound registered a Ki in test [5] of 1060 nM.
